# Screens deposited in PubChem BioAssay by several laboratories.
# Sampled rows, rich in hits. Any-hit rate of the full collection: about 1.9%.
# TbHK1 inh: T. brucei hexokinase 1 inhibition; recombinant TbHK1, G6PDH-coupled NADH A340; inhibition, % at 10 µM; 220,000 tested, 0.11% active; AID 1430;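 active = inhibition of 50% or more in the single-dose primary screen; inactive = inhibition below 50%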
# bCat nuc transl: beta-catenin nuclear translocation modulation. HeLa beta-catenin nuclear translocation, immunofluorescence imaging. nuclear translocation activity, % at 5 µM. 190,000 tested, 0.3% active. AID 1665;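 active = nuclear translocation activity above 50% at 5 µM, with a well cell count of 50 or more; inconclusive = wells under 50 cells across six images, flagged as toxic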;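 also: per-cell ratio of nuclear to cytoplasmic median beta-catenin stain intensity; plate controls were DMSO negative control for no effect and GSK-3 inhibitor IX positive control for full effect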
#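 Test system: human HeLa cell line; Doses: 5 µM primary, 0.02–20 µM confirmation; Incubation: 24 h compound exposure, 37°C; Detection: beta-catenin immunofluorescence imaging with DAPI; Read-out: beta-catenin nuclear/cytoplasmic ratio, % activation.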
# MT stabilize HCS: stabilizes microtubules in HeLa cells. HeLa tubulin immunostaining HCS, 24 h; share of cells brighter than vehicle mean+2SD. % tubulin-high responders, % at 10 µM. 200,000 tested, 0.83% active. AID 2205;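 active = plate Z-score above 3 for both tubulin-high and condensed-nucleus cell shares, with cell loss under 80%, at 10 µM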;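 also: anti alpha tubulin signal scored within the nucleus-defined area of each cell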
# Ins promoter up: MIN6 insulin promoter up-regulation; 190,000 tested, 0.3% active; MIN6 insulin promoter-GFP reporter, high-content imaging; hits give high values; z-score at 5 µM;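 active = z-score above 3 at 5 µM with at least 500 cells counted in the well; inconclusive = wells under 500 cells, flagged as cytotoxic or low count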
# Autophagy mod: modulators of autophagy; MEF GFP-LC3 puncta imaging; test concentration mostly 10 µM; calls only at 10 µM (by protocol); 190,000 tested, 0.98% active; AID 463193;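 active = percentage of spot-positive cells more than 3 SD above its plate mean, without a fluorescence outlier flag or 80% toxicity; inconclusive = no clear call, values can overlap the other calls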;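 also: spot-positive cell cutoff set from DMSO-treated cells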
# An asterisk follows results filed as active; i = inactive; ? = inconclusive; / = no result given; + = active, no number; ! = repeats disagree.
SMILES,TbHK1 inh,bCat nuc transl,MT stabilize HCS,Ins promoter up,Autophagy mod
CN(Cc1ccccc1)C(=O)CC(c1ccccc1)c1cc(Cl)ccc1O (configuration not stated),-7,1,2,-0.53,i
N#Cc1c(C(F)(F)F)cc(-c2cccs2)nc1SCc1cccnc1,-14,/,42*,/,i
O=C(c1ccccc1)c1coc2c1C(=O)c1ccccc1C2=O,-3,-1,2,0.05,i
COc1cc(S(=O)(=O)N2CCOCC2)ccc1NC(=O)COC(=O)C12CC3CC(CC(C3)C1)C2,-4,/,2,3.9*,i
Fc1ccccc1COc1ccc2ccccc2c1CNc1nn[nH]n1,3,-4,18*,0.36,i
COCCNC(=O)C(=O)NNS(=O)(=O)c1ccc2ccccc2c1,6,0,1,/,i
O=C(Cn1cnc([N+](=O)[O-])n1)N/N=C/c1cc(Cl)ccc1O,-1,1,3,-0.61,i
O=[N+]([O-])c1cc2c(cc1/C=N/Nc1nc(Nc3ccccc3)nc(N3CCCCC3)n1)OCO2,-8,/,2,/,+
CC(=O)Cc1nsc(NC(=O)c2ccc(-c3ccccc3Cl)o2)n1,-47,2,24*,0.2,i
COc1cccc(/C(O)=C/c2nc3ccc(C(=O)NCCc4ccc(Cl)cc4)cc3[nH]c2=O)c1,-9,-1,7,0.95,+
COc1nc(NCCN2CCOCC2)nc(Nc2ccccc2)n1,3,4,2,0.22,i
Clc1ccc(C[n+]2csc3ccccc32)cc1,10,/,6,-0.3,+
COc1ccc(C(=O)N2CCC(n3nnc4cc(F)ccc43)CC2)cc1OC,2,0,1,0.35,+
O=C(Nc1ccccc1)c1ccc(-c2ccc(Br)cc2)o1,-14,/,1,/,i
COC(=O)CCCCCN1C(=O)/C(=C\c2ccncc2)SC1=S,-26,1,/,-1.2,/
Oc1cccc(C2c3[nH]c4ccccc4c3CCN2Cc2ccc3c(c2)CCO3)c1 (configuration not stated),0,10,8.2*,/,i
COc1ccc(NC(=O)c2cc(-c3ccccc3OC)on2)cc1,3,145*,51*,-1.2,i
COCCCN=C1NN=C(c2cc(C)n(Cc3ccccc3Cl)c2C)CS1,-9,76*,15*,-0.65,+
O=S(=O)(Nc1ccc2c(c1)nc1n2CCN(Cc2ccccc2)C1)c1ccc(Cl)cc1,-3,-6,30*,-0.29,i
CC(=O)n1cc(C(C[N+](=O)[O-])SCCN)c2ccccc21 (configuration not stated),-11,16,26*,-0.47,i
CC(C)c1ccc(/C=N/NC(=O)c2cccc(Cl)c2)cc1,1,/,23*,-3.8,i
CCOC(=O)CC(NC(=O)c1cccc2c1C(=O)N(Cc1cccnc1)C2)c1ccc(OC(C)C)cc1 (configuration not stated),1,-2,3,/,i
CCCCOc1ccc(-c2nnn(CC(=O)NCc3ccco3)n2)cc1,5,24,39*,-1.4,+
CCN1CCN(c2cc(C)c3cc(NC(=O)c4ccc(Br)o4)ccc3n2)CC1,-43,2,25*,-0.79,+
CCc1cn([C@H]2C[C@H](O)[C@@H](CO)O2)c(=O)[nH]c1=O,1,-5,1,/,i
SMILES,TbHK1 inh,bCat nuc transl,MT stabilize HCS,Ins promoter up,Autophagy mod
CCOc1ccccc1NC(=O)C(OC(=O)C1CC1)c1ccccc1 (configuration not stated),-6,0,/,-0.86,/
O=C(CSc1ccc2ccccc2n1)c1ccccc1,-12,1,/,0.28,/
CC1CCC(C(C)C)C(OC(=O)Cn2c(-c3ccc(Cl)cc3)[n+](C)c3ccccc32)C1 (configuration not stated),7,0,/,?,/
O=C1CS/C(=N/N=C/c2cccs2)N1Cc1ccc(F)cc1,-11,-1,/,-1.3,/
O=C1CSC(c2cccnc2)N1Cc1ccc(Cl)c(Cl)c1 (configuration not stated),-3,-1,/,2.6,/
COC(=O)c1sc2ccccc2c1-n1cccc1C(=O)C(=O)Nc1ccc(OC)cc1,-17,/,22*,/,i
Cc1ccccc1OCc1nc2ccccc2c(=O)n1/N=C/c1cn[nH]c1-c1ccccc1,-1,-3,2,-1.2,+
Cc1cccc(/C=N/Nc2cc(N3CCOCC3)nc(N3CCOCC3)n2)c1,7,-1,6,-1.5,+
CCC(C)c1ccc(NC(=O)C2CC2)cc1 (configuration not stated),4,/,3,-0.57,i
Cc1cccc(CN2CCN(Cc3cccc(-n4cccn4)c3)CC2CCO)n1 (configuration not stated),-5,0,2,/,+
CCn1c(=O)cc(OCC(=O)Nc2ccc(C)cn2)c2ccccc21,-3,1,2,0.08,i
CCOC(=O)C1=C(C)OC(N)=C(C#N)C1c1cc(OC)c2c(c1)OCO2 (configuration not stated),-4,-3,6,0.03,i
Cc1ccc(C(=O)Nc2ccnc(-c3ccncc3)n2)cc1,4,-2,2,-0.39,i
COc1ccc(NC(=S)NC(NC(=O)c2ccccc2Cl)C(Cl)(Cl)Cl)c([N+](=O)[O-])c1 (configuration not stated),5,/,2,/,i
O=C(/C=C/Nc1ccc([N+](=O)[O-])cc1)c1ccc(Br)cc1,-15,-2,2,-0.23,+
O=C(CCn1c(=O)oc2ccccc21)NCCN1CCc2ccccc2C1,-4,/,2,0.07,i
CCc1nnc(NC(=O)CSc2n[nH]c(-c3ccccc3O)n2)s1,-4,7,1,/,i
COc1ccc(Cl)cc1NC(=S)NNC(=O)c1cccs1,-27,0,2,0.03,i
COc1ccc(-c2cc(C(F)(F)F)c(C#N)c(SCC(=O)Nc3nc(C)co3)n2)cc1,-15,0,1,-0.14,+
Cc1nc(NC(=O)COC(=O)CCS(=O)(=O)c2ccccc2Cl)c(Cl)cc1Cl,-5,-1,3,4.2*,i
CCSc1nccc(-c2nn(-c3ccc(C)cc3)ccc2=O)n1,-20,133*,50*,-0.29,+
Cc1cccc(NC(=O)c2sc(C)nc2C)c1,0,-2,3,0.13,i
O=C(Nc1nc2ccc(S(=O)(=O)N3CCCC3)cc2s1)C1CCCCC1,-6,3,34*,-0.22,+
CC(C)c1ccc(CNc2c([N+](=O)[O-])c(=O)oc3ccccc23)cc1,6,-4,1,/,i
Cc1ccc(-c2cc(NC(=O)CCl)n(-c3ccccc3)n2)cc1,-3,0,1,/,+
